Laboratory results from ChEMBL document CHEMBL4393701, “Appendix A. dithioloquinolinethiones as new potential multitargeted antibacterial and antifungal agents: Synthesis, biological evaluation and molecular docking studies” (2019).
In brackets after ≈: the same amount, converted by molar mass. Values belong to the compound of their own block, whether it stands above or below them.

Legend:
[1] = test system: Aspergillus fumigatus; test: Antifungal activity against Aspergillus fumigatus ATCC 1022 after 72 hrs by microdilution technique; assay type: functional; conditions: ATCC 1022, 72 h
In short: (§1)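 Spores were washed off malt agar with 0.85% saline containing 0.1% Tween 80 and adjusted to about 1.0×10^5 per well. Compounds in 5% DMSO were serially diluted (0.001-1.0 mg/ml) in malt broth with inoculum. Plates were shaken at 160 rpm for 72 h at 28 °C. MIC is the lowest concentration without visible growth under a binocular microscope. Three independent experiments in duplicate.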

[2] = test system: Aspergillus fumigatus; test: Fungicidal activity against Aspergillus fumigatus ATCC 1022 incubated for 72 hrs followed by sub-culturing on broth malt medium and measured after 72 hrs; assay type: functional; conditions: ATCC 1022, 72 h
In short: (§2)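 After 72 h exposure in malt broth, 2 µL from test wells was subcultured into wells holding 100 µL broth and incubated a further 72 h at 28 °C. MFC is the lowest concentration with no visible growth, taken as 99.5% kill of the original inoculum. Three independent experiments in duplicate.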

[3] = test system: Aspergillus versicolor; test: Antifungal activity against Aspergillus versicolor ATCC 11730 after 72 hrs by microdilution method; assay type: functional; conditions: ATCC 11730, 72 h; in short: as §1
[4] = test system: Aspergillus versicolor; test: Fungicidal activity against Aspergillus versicolor ATCC 11730 incubated for 72 hrs followed by sub-culturing on broth malt medium and measured after 72 hrs; assay type: functional; conditions: ATCC 11730, 72 h; in short: as §2
[5] = test system: Aspergillus ochraceus; test: Antifungal activity against Aspergillus ochraceus ATCC 12066 after 72 hrs by microdilution technique; assay type: functional; conditions: ATCC 12066, 72 h; in short: as §1
[6] = test system: Aspergillus ochraceus; test: Fungicidal activity against Aspergillus ochraceus ATCC 12066 incubated for 72 hrs followed by sub-culturing on broth malt medium and measured after 72 hrs; assay type: functional; conditions: ATCC 12066, 72 h; in short: as §2
[7] = test system: Aspergillus niger; test: Antifungal activity against Aspergillus niger ATCC 6275 after 72 hrs by microdilution technique; assay type: functional; conditions: ATCC 6275, 72 h; in short: as §1
[8] = test system: Aspergillus niger; test: Fungicidal activity against Aspergillus niger ATCC 6275 incubated for 72 hrs followed by sub-culturing on broth malt medium and measured after 72 hrs; assay type: functional; conditions: ATCC 6275, 72 h; in short: as §2
[9] = test system: Trichoderma viride; test: Antifungal activity against Trichoderma viride IAM 5061 after 72 hrs by microdilution technique; assay type: functional; conditions: IAM 5061, 72 h; in short: as §1
[10] = test system: Trichoderma viride; test: Fungicidal activity against Trichoderma viride IAM 5061 incubated for 72 hrs followed by sub-culturing on broth malt medium and measured after 72 hrs; assay type: functional; conditions: IAM 5061, 72 h; in short: as §2
[11] = test system: Penicillium ochrochloron; test: Antifungal activity against Penicillium ochrochloron ATCC 9112 after 72 hrs by microdilution technique; assay type: functional; conditions: ATCC 9112, 72 h; in short: as §1
[12] = test system: Penicillium ochrochloron; test: Fungicidal activity against Penicillium ochrochloron ATCC 9112 incubated for 72 hrs followed by sub-culturing on broth malt medium and measured after 72 hrs; assay type: functional; conditions: ATCC 9112, 72 h; in short: as §2
[13] = Antifungal activity against Penicillium funiculosum ATCC 36839 after 72 hrs by microdilution technique; assay type: functional; conditions: Talaromyces pinophilus, ATCC 36839, 72 h; in short: as §1
[14] = Fungicidal activity against Penicillium funiculosum ATCC 36839 incubated for 72 hrs followed by sub-culturing on broth malt medium and measured after 72 hrs; assay type: functional; conditions: Talaromyces pinophilus, ATCC 36839, 72 h; in short: as §2
[15] = test system: Penicillium cyclopium; test: Antifungal activity against Penicillium verrucosum var. cyclopium food isolate after 72 hrs by microdilution technique; assay type: functional; in short: as §1
[16] = test system: Penicillium cyclopium; test: Fungicidal activity against Penicillium verrucosum var. cyclopium food isolate incubated for 72 hrs followed by sub-culturing on broth malt medium and measured after 72 hrs; assay type: functional; in short: as §2
[17] = test system: Bacillus cereus; test: Antibacterial activity against Bacillus cereus clinical isolate after 24 hrs by iodonitrotetrazolium chloride dye based microdilution assay; assay type: functional
In short: (§3)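 Fresh overnight cultures adjusted spectrophotometrically to 1×10^5 CFU/mL, giving 1.0×10^4 CFU per well in tryptic soy broth. Compounds were dissolved in 5% DMSO and tested at 0.001-1.0 mg/ml by serial dilution; 5% DMSO was the negative control. After 24 h at 37 °C, 0.2 mg/mL INT solution was added for 30 min at 37 °C and OD read at 655 nm. MIC is the lowest concentration giving significant growth inhibition versus the positive control. Duplicates, repeated three times.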

[18] = test system: Bacillus cereus; test: Bactericidal activity against Bacillus cereus clinical isolate incubated for 24 hrs followed by re-plating on tryptic soy broth; assay type: functional
In short: (§4)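 Bacteria were grown in tryptic soy broth, 1.0×10^4 CFU per well, with compounds in 5% DMSO at 0.001-1.0 mg/ml for 24 h at 37 °C. Then 10 µL was subcultured into fresh TSB. MBC is the lowest concentration showing no growth after subculture, taken as 99.5% kill of the original inoculum. Duplicates, repeated three times.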

[19] = test system: Micrococcus flavus; test: Antibacterial activity against Micrococcus flavus ATCC 10240 after 24 hrs by iodonitrotetrazolium chloride dye based microdilution method; assay type: functional; conditions: ATCC 10240, 24 h; in short: as §3
[20] = test system: Micrococcus flavus; test: Bactericidal activity against Micrococcus flavus ATCC 10240 incubated for 24 hrs followed by re-plating on tryptic soy broth; assay type: functional; conditions: ATCC 10240, 24 h; in short: as §4
[21] = test system: Staphylococcus aureus; test: Antibacterial activity against Staphylococcus aureus ATCC 6538 after 24 hrs by iodonitrotetrazolium chloride dye based microdilution method; assay type: functional; conditions: ATCC 6538, 24 h; in short: as §3
[22] = test system: Staphylococcus aureus; test: Bactericidal activity against Staphylococcus aureus ATCC 6538 incubated for 24 hrs followed by re-plating on tryptic soy broth; assay type: functional; conditions: ATCC 6538, 24 h; in short: as §4
[23] = test system: Listeria monocytogenes; test: Antibacterial activity against Listeria monocytogenes NCTC 7973 after 24 hrs by iodonitrotetrazolium chloride dye based microdilution method; assay type: functional; conditions: NCTC 7973, 24 h; in short: as §3
[24] = test system: Listeria monocytogenes; test: Bactericidal activity against Listeria monocytogenes NCTC 7973 incubated for 24 hrs followed by re-plating on tryptic soy broth; assay type: functional; conditions: NCTC 7973, 24 h; in short: as §4
[25] = test system: Enterobacter cloacae; test: Antibacterial activity against Enterobacter cloacae clinical isolate after 24 hrs by iodonitrotetrazolium chloride dye based microdilution method; assay type: functional; in short: as §3
[26] = test system: Enterobacter cloacae; test: Bactericidal activity against Enterobacter cloacae incubated for 24 hrs followed by re-plating on tryptic soy broth; assay type: functional; in short: as §4
[27] = test system: Pseudomonas aeruginosa; test: Antibacterial activity against Pseudomonas aeruginosa ATCC 27853 after 24 hrs by iodonitrotetrazolium chloride dye based microdilution method; assay type: functional; conditions: ATCC 27853, 24 h; in short: as §3
[28] = test system: Pseudomonas aeruginosa; test: Bactericidal activity against Pseudomonas aeruginosa ATCC 27853 incubated for 24 hrs followed by re-plating on tryptic soy broth; assay type: functional; conditions: ATCC 27853, 24 h; in short: as §4
[29] = test system: Salmonella typhimurium; test: Antibacterial activity against Salmonella typhimurium ATCC 13311 after 24 hrs by iodonitrotetrazolium chloride dye based microdilution method; assay type: functional, Salmonella enterica subsp. enterica serovar Typhimurium; conditions: Salmonella enterica, ATCC 13311, 24 h; in short: as §3
[30] = test system: Salmonella typhimurium; test: Bactericidal activity against Salmonella typhimurium ATCC 13311 incubated for 24 hrs followed by re-plating on tryptic soy broth; assay type: functional, Salmonella enterica subsp. enterica serovar Typhimurium; conditions: Salmonella enterica, ATCC 13311, 24 h; in short: as §4
[31] = test system: Escherichia coli; test: Antibacterial activity against Escherichia coli ATCC 35210 after 24 hrs by iodonitrotetrazolium chloride dye based microdilution method; assay type: functional; conditions: ATCC 35210, 24 h; in short: as §3
[32] = test system: Escherichia coli; test: Bactericidal activity against Escherichia coli ATCC 35210 incubated for 24 hrs followed by re-plating on tryptic soy broth; assay type: functional; conditions: ATCC 35210, 24 h; in short: as §4

Structure (SMILES): c1ccc(-c2ccc(C(c3ccccc3)n3ccnc3)cc2)cc1 (stereo not drawn) [BIFONAZOLE]
MIC [1]: 48 ×10⁻² mM
MFC [2]: 64 ×10⁻² mM
MIC [3]: 48 ×10⁻² mM
MFC [4]: 64 ×10⁻² mM
MIC [5]: 48 ×10⁻² mM
MFC [6]: 80 ×10⁻² mM
MIC [7]: 48 ×10⁻² mM
MFC [8]: 64 ×10⁻² mM
MIC [9]: 64 ×10⁻² mM
MFC [10]: 80 ×10⁻² mM
MIC [11]: 64 ×10⁻² mM
MFC [12]: 80 ×10⁻² mM
MIC [13]: 48 ×10⁻² mM
MFC [14]: 64 ×10⁻² mM
MIC [15]: 48 ×10⁻² mM
MFC [16]: 64 ×10⁻² mM

Structure (SMILES): CC(=O)N1CCN(c2ccc(OCC3COC(Cn4ccnc4)(c4ccc(Cl)cc4Cl)O3)cc2)CC1 (stereo not drawn) [KETOCONAZOLE]
MIC [1]: 38 ×10⁻² mM
MFC [2]: 95 ×10⁻² mM
MIC [3]: 285 ×10⁻² mM
MFC [4]: 380 ×10⁻² mM
MIC [5]: 38 ×10⁻² mM
MFC [6]: 95 ×10⁻² mM
MIC [7]: 38 ×10⁻² mM
MFC [8]: 95 ×10⁻² mM
MIC [9]: 475 ×10⁻² mM
MFC [10]: 570 ×10⁻² mM
MIC [11]: 38 ×10⁻² mM
MFC [12]: 95 ×10⁻² mM
MIC [13]: 380 ×10⁻² mM
MFC [14]: 380 ×10⁻² mM
MIC [15]: 38 ×10⁻² mM
MFC [16]: 57 ×10⁻² mM

MIC [17]: 43 µM (≈ 25 µg/mL)
MIC [19]: 86 µM (≈ 50 µg/mL)
MIC [21]: 172 µM (≈ 100 µg/mL)
MIC [23]: 258 µM (≈ 150 µg/mL)
MIC [25]: 270 µM (≈ 157 µg/mL)
MIC [27]: 172 µM (≈ 100 µg/mL)
MIC [29]: 43 µM (≈ 25 µg/mL)
MIC [31]: 270 µM (≈ 157 µg/mL)
Structure (SMILES): CN[C@@H]1[C@H](O[C@H]2[C@H](O[C@H]3[C@H](O)[C@@H](O)[C@H](N=C(N)N)[C@@H](O)[C@@H]3N=C(N)N)O[C@@H](C)[C@]2(O)C=O)O[C@@H](CO)[C@H](O)[C@H]1O [STREPTOMYCIN]
MBC [18]: 86 µM (≈ 50 µg/mL)
MBC [20]: 172 µM (≈ 100 µg/mL)
MBC [22]: 344 µM (≈ 200 µg/mL)
MBC [24]: 516 µM (≈ 300 µg/mL)
MBC [26]: 344 µM (≈ 200 µg/mL)
MBC [28]: 344 µM (≈ 200 µg/mL)
MBC [30]: 86 µM (≈ 50 µg/mL)
MBC [32]: 344 µM (≈ 200 µg/mL)
